Data from ChEMBL document CHEMBL3392996, “Non-transpeptidase binding arylthioether β-lactams active against Mycobacterium tuberculosis and Moraxella catarrhalis” (2015).
Values after ≈ are worked out from the molar mass of the structure shown.

Experiments:
Assay type in all cases: functional
[1] = system: Mycobacterium tuberculosis; assay: Antimicrobial activity against Mycobacterium tuberculosis H37Rv incubated for 48 hrs by microdilution broth method
Moraxella catarrhalis [2] = assay: Antimicrobial activity against Moraxella catarrhalis clinical isolates incubated for 48 hrs by microdilution broth method
Procedure, shortened: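 Stocks in DMSO were diluted at least 10-fold into Mueller-Hinton broth, then 2-fold serially diluted in MH from 500 to 15.6 μg/ml. Bacteria were added, with DMSO-only dilution controls, and incubated at 37 °C for 48 h. Growth was scored at 24 and 48 h. MIC was the lowest concentration with no growth. Run in quadruplicate.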

Moraxella catarrhalis [3] = assay: Bactericidal activity against Moraxella catarrhalis clinical isolates incubated for 48 hrs by microdilution broth method and standard plating method
Procedure, shortened: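 Broth microdilution in Mueller-Hinton broth, 2-fold series from 500 to 15.6 μg/ml, with DMSO-only controls, 37 °C for 48 h. Wells showing no growth were plated (10 μL) on MH agar. MBC was the lowest concentration giving no growth on plating. Run in quadruplicate.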

SMILES | MIC [1] | MIC (Moraxella catarrhalis [2]) | MBC (Moraxella catarrhalis [3])
O=C1CCN1C(=O)NCc1ccccc1 | > 100 µg/mL | > 100 µg/mL | –
O=C1CC(Sc2cccs2)N1 (racemic) | 6.25 µg/mL (≈ 33.7 µM) | 25 µg/mL (≈ 135 µM) | 100 µg/mL (≈ 540 µM)
O=C1CC(Sc2ccccc2)N1 (racemic) | 25 µg/mL (≈ 139 µM) | > 200 µg/mL | –
O=C1CC(Sc2ccccc2F)N1 (racemic) | 25 µg/mL (≈ 127 µM) | 200 µg/mL (≈ 1010 µM) | –
O=C1CC(Sc2cccc(F)c2)N1 (racemic) | 100 µg/mL (≈ 507 µM) | > 200 µg/mL | –
O=C1CC(Sc2ccc(F)cc2)N1 (racemic) | > 100 µg/mL | > 200 µg/mL | –
O=C1CC(Sc2ccc(F)cc2F)N1 (racemic) | 3.13 µg/mL (≈ 14.5 µM) | 1.5 µg/mL (≈ 6.97 µM) | 3.13 µg/mL (≈ 14.5 µM)
O=C1CC(Sc2ccc(F)c(F)c2)N1 (racemic) | 50 µg/mL (≈ 232 µM) | 50 µg/mL (≈ 232 µM) | 50 µg/mL (≈ 232 µM)
O=C1CC(Sc2c(F)c(F)c(F)c(F)c2F)N1 (racemic) | > 100 µg/mL | 1.5 µg/mL (≈ 5.57 µM) | 1.5 µg/mL (≈ 5.57 µM)
O=C1CC(Sc2ccc(F)cc2Cl)N1 (racemic) | 25 µg/mL (≈ 108 µM) | 12.5 µg/mL (≈ 54 µM) | 50 µg/mL (≈ 216 µM)
O=C1CC(Sc2ccc(F)c(Cl)c2)N1 (racemic) | 25 µg/mL (≈ 108 µM) | 12.5 µg/mL (≈ 54 µM) | 25 µg/mL (≈ 108 µM)
O=C1CC(Sc2ccc(Cl)cc2Cl)N1 (racemic) | 25 µg/mL (≈ 101 µM) | 6.25 µg/mL (≈ 25.2 µM) | 6.25 µg/mL (≈ 25.2 µM)
O=C1CC(Sc2ccc([N+](=O)[O-])cc2)N1 (racemic) | 25 µg/mL (≈ 111 µM) | 6.25 µg/mL (≈ 27.9 µM) | 12.5 µg/mL (≈ 55.7 µM)
O=C1CC(Sc2ccccc2C(F)(F)F)N1 (racemic) | ≥ 100 µg/mL | 1.5 µg/mL (≈ 6.07 µM) | 1.5 µg/mL (≈ 6.07 µM)
O=C1CC(Sc2cccc(C(F)(F)F)c2)N1 (racemic) | 6.25 µg/mL (≈ 25.3 µM) | 200 µg/mL (≈ 809 µM) | –
O=C1CC(Sc2ccc(C(F)(F)F)cc2)N1 (racemic) | 12.5 µg/mL (≈ 50.6 µM) | 100 µg/mL (≈ 404 µM) | 100 µg/mL (≈ 404 µM)
O=C1CC(Sc2cc(C(F)(F)F)cc(C(F)(F)F)c2)N1 (racemic) | > 100 µg/mL | 12.5 µg/mL (≈ 39.7 µM) | 100 µg/mL (≈ 317 µM)
COc1ccccc1SC1CC(=O)N1 (racemic) | 250 µg/mL (≈ 1190 µM) | 100 µg/mL (≈ 478 µM) | > 200 µg/mL
COc1cccc(SC2CC(=O)N2)c1 (racemic) | > 100 µg/mL | 100 µg/mL (≈ 478 µM) | > 200 µg/mL
COc1ccc(SC2CC(=O)N2)cc1 (racemic) | 100 µg/mL (≈ 478 µM) | 200 µg/mL (≈ 956 µM) | > 200 µg/mL

SMILES | MIC [1] | MIC (Moraxella catarrhalis [2]) | MBC (Moraxella catarrhalis [3])
COc1ccc(OC)c(SC2CC(=O)N2)c1 (racemic) | 250 µg/mL (≈ 1040 µM) | 100 µg/mL (≈ 418 µM) | > 200 µg/mL
COc1ccc(SC2CC(=O)N2)cc1OC (racemic) | 250 µg/mL (≈ 1040 µM) | 200 µg/mL (≈ 836 µM) | 200 µg/mL (≈ 836 µM)
CSc1ccc(SC2CC(=O)N2)cc1 (racemic) | > 100 µg/mL | 100 µg/mL (≈ 444 µM) | 100 µg/mL (≈ 444 µM)
O=C1CC(Sc2cccc3ccccc23)N1 (racemic) | > 250 µg/mL | 100 µg/mL (≈ 436 µM) | > 200 µg/mL
O=C1CC(Oc2ccc([N+](=O)[O-])cc2)N1 (racemic) | 25 µg/mL (≈ 120 µM) | 50 µg/mL (≈ 240 µM) | 50 µg/mL (≈ 240 µM)
O=C1CC(Oc2ccc(C(F)(F)F)cc2)N1 (racemic) | 250 µg/mL (≈ 1080 µM) | 200 µg/mL (≈ 865 µM) | 200 µg/mL (≈ 865 µM)
O=C1CC([Se]c2ccccc2)N1 (racemic) | 25 µg/mL (≈ 111 µM) | 6.25 µg/mL (≈ 27.6 µM) | 6.25 µg/mL (≈ 27.6 µM)
C=CCSC1CC(=O)N1 (racemic) | > 200 µg/mL | > 200 µg/mL | –
O=C1CC(Sc2ccc(F)cc2F)N1C(=O)NCc1ccccc1 (racemic) | 100 µg/mL (≈ 287 µM) | 1.63 µg/mL (≈ 4.68 µM) | 1.63 µg/mL (≈ 4.68 µM)
O=C1CC(Sc2c(F)c(F)c(F)c(F)c2F)N1C(=O)NCc1ccccc1 (racemic) | > 100 µg/mL | 3.1 µg/mL (≈ 7.7 µM) | 6.25 µg/mL (≈ 15.5 µM)
O=C1CC(Sc2ccc(F)cc2Cl)N1C(=O)NCc1ccccc1 (racemic) | 25 µg/mL (≈ 68.5 µM) | 12.5 µg/mL (≈ 34.3 µM) | 25 µg/mL (≈ 68.5 µM)
O=C1CC(Sc2ccc(F)c(Cl)c2)N1C(=O)NCc1ccccc1 (racemic) | 25 µg/mL (≈ 68.5 µM) | 6.25 µg/mL (≈ 17.1 µM) | 6.25 µg/mL (≈ 17.1 µM)
O=C1CC(Sc2ccc(Cl)cc2Cl)N1C(=O)NCc1ccccc1 (racemic) | 25 µg/mL (≈ 65.6 µM) | 3.13 µg/mL (≈ 8.21 µM) | 6.25 µg/mL (≈ 16.4 µM)
O=C1CC(Sc2ccc([N+](=O)[O-])cc2)N1C(=O)NCc1ccccc1 (racemic) | 25 µg/mL (≈ 70 µM) | 3.12 µg/mL (≈ 8.74 µM) | 25 µg/mL (≈ 70 µM)
O=C1CC(Sc2ccccc2C(F)(F)F)N1C(=O)NCc1ccccc1 (racemic) | 125 µg/mL (≈ 329 µM) | 25 µg/mL (≈ 65.7 µM) | 25 µg/mL (≈ 65.7 µM)
COc1ccccc1SC1CC(=O)N1C(=O)NCc1ccccc1 (racemic) | 125 µg/mL (≈ 365 µM) | 200 µg/mL (≈ 584 µM) | 200 µg/mL (≈ 584 µM)
COc1cccc(SC2CC(=O)N2C(=O)NCc2ccccc2)c1 (racemic) | 100 µg/mL (≈ 292 µM) | 200 µg/mL (≈ 584 µM) | 200 µg/mL (≈ 584 µM)
COc1ccc(SC2CC(=O)N2C(=O)NCc2ccccc2)cc1 (racemic) | 125 µg/mL (≈ 365 µM) | 200 µg/mL (≈ 584 µM) | 200 µg/mL (≈ 584 µM)
COc1ccc(OC)c(SC2CC(=O)N2C(=O)NCc2ccccc2)c1 (racemic) | 50 µg/mL (≈ 134 µM) | 100 µg/mL (≈ 268 µM) | 200 µg/mL (≈ 537 µM)
COc1ccc(SC2CC(=O)N2C(=O)NCc2ccccc2)cc1OC (racemic) | 250 µg/mL (≈ 671 µM) | 200 µg/mL (≈ 537 µM) | > 200 µg/mL

SMILES | MIC [1] | MIC (Moraxella catarrhalis [2]) | MBC (Moraxella catarrhalis [3])
O=C1CC(Sc2cccs2)N1C(=O)NCc1ccccc1 (racemic) | 6.25 µg/mL (≈ 19.6 µM) | 50 µg/mL (≈ 157 µM) | 100 µg/mL (≈ 314 µM)
CSc1ccc(SC2CC(=O)N2C(=O)NCc2ccccc2)cc1 (racemic) | > 100 µg/mL | – | –
O=C1CC(Sc2cccc3ccccc23)N1C(=O)NCc1ccccc1 (racemic) | > 100 µg/mL | 200 µg/mL (≈ 552 µM) | > 200 µg/mL
O=C1CC(Oc2ccc([N+](=O)[O-])cc2)N1C(=O)NCc1ccccc1 (racemic) | 250 µg/mL (≈ 732 µM) | 6.25 µg/mL (≈ 18.3 µM) | 6.25 µg/mL (≈ 18.3 µM)
O=C1CC(Oc2ccc(C(F)(F)F)cc2)N1C(=O)NCc1ccccc1 (racemic) | 125 µg/mL (≈ 343 µM) | 50 µg/mL (≈ 137 µM) | > 200 µg/mL
O=C1CC([Se]c2ccccc2)N1C(=O)NCc1ccccc1 (racemic) | 25 µg/mL (≈ 69.6 µM) | 50 µg/mL (≈ 139 µM) | 50 µg/mL (≈ 139 µM)
C#CCCCC(=O)N1C(=O)CC1Sc1ccccc1 (racemic) | 45 µg/mL (≈ 165 µM) | 100 µg/mL (≈ 366 µM) | 100 µg/mL (≈ 366 µM)
O=C1CC(Sc2ccccc2)N1C(=O)NC(c1ccccc1)c1ccccc1 (racemic) | 50 µg/mL (≈ 129 µM) | – | –
O=C1CC(Sc2ccccc2)N1C(=O)NC1c2ccccc2-c2ccccc21 (racemic) | > 100 µg/mL | – | –
O=C1CC(Sc2ccccc2)N1C(=O)Nc1cccc2ccccc12 (racemic) | 25 µg/mL (≈ 71.8 µM) | – | –
O=C1CC(Sc2ccc(F)cc2)N1C(=O)NC(c1ccccc1)c1ccccc1 (racemic) | > 100 µg/mL | > 200 µg/mL | > 200 µg/mL
O=C1CC(Sc2ccc(F)cc2)N1C(=O)NCC(c1ccccc1)c1ccccc1 (racemic) | > 100 µg/mL | > 200 µg/mL | > 200 µg/mL
CCNC(=O)N1C(=O)CC1Sc1ccc(F)cc1F (racemic) | > 100 µg/mL | – | –
CC(NC(=O)N1C(=O)CC1Sc1ccccc1)c1cccc2ccccc12 (racemic) | > 100 µg/mL | > 200 µg/mL | > 200 µg/mL
O=C1CC(Sc2ccc(F)cc2F)N1C(=O)NCc1ccccc1F (racemic) | 50 µg/mL (≈ 136 µM) | – | –
COc1ccccc1CNC(=O)N1C(=O)CC1Sc1ccc(F)cc1F (racemic) | ≥ 100 µg/mL | – | –
O=C1CC(Sc2ccc(F)cc2F)N1C(=O)Nc1ccccc1F (racemic) | 25 µg/mL (≈ 71 µM) | – | –
O=C1CC(Sc2ccc(F)cc2Cl)N1C(=O)NC(c1ccccc1)c1ccccc1 (racemic) | 50 µg/mL (≈ 113 µM) | > 200 µg/mL | > 200 µg/mL
